Experimental data reported in ChEMBL document CHEMBL4346672, “Antimicrobial and KPC/AmpC inhibitory activity of functionalized benzosiloxaboroles” (Eur J Med Chem, 2019).
≈ marks a conversion by molar mass, not a printed value. Calls of active or inactive are those of the source. No cut-off for these calls is given here.

How the values were obtained:
[1] = tested on: Enterobacter cloacae; experiment: Antibacterial activity against Enterobacter cloacae DSM 6234 assessed as diameter of zone inhibition measured after 18 hrs by CLSI disc diffusion method; assay type: functional
In short: (§1)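 Disc diffusion on Mueller-Hinton II agar. Compounds dissolved in DMSO. Strains stored at -80 °C and subcultured twice on tryptic soy agar before testing. Inhibition zones read after 35 °C, 18 h.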

[2] = tested on: Candida albicans; experiment: Antifungal activity against Candida albicans ATCC 90028 assessed as diameter of zone inhibition incubated for 24 hrs by CLSI disc diffusion method; assay type: functional
In short: (§2)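 Yeast disc diffusion on Mueller-Hinton agar supplemented with 2% glucose and 0.5 mg/L methylene blue. Compounds in DMSO. Yeasts subcultured on Sabouraud dextrose agar before testing. Zones read after 35 °C, 24 h.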

[3] = Dissociation constant, pKa1 of compound in 0.1 M NaOH by potentiometric analysis; assay type: physicochemical
[4] = tested on: Serratia marcescens; experiment: Antibacterial activity against Serratia marcescens ATCC 13880 assessed as fold reduction of MIC in presence of efflux pump inhibitor PAbetaN incubated for 18 hrs by broth microdilution method; assay type: functional
In short: (§3)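 MICs determined with and without PAβN at 50 mg/L in Mueller-Hinton broth containing 1 mM MgSO₄. 2-fold serial dilutions per CLSI. Fold change taken from the paired MICs after 35 °C, 18 h.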

[5] = tested on: Acinetobacter baumannii; experiment: Antibacterial activity against Acinetobacter baumannii ATCC 19606 assessed as fold reduction of MIC in presence of efflux pump inhibitor PAbetaN incubated for 18 hrs by broth microdilution method; assay type: functional; in short: as §3
[6] = tested on: Pichia kudriavzevii; experiment: Antifungal activity against Candida krusei ATCC 6258 assessed as diameter of zone inhibition incubated for 24 hrs by CLSI disc diffusion method; assay type: functional; in short: as §2
[7] = tested on: Proteus mirabilis; experiment: Antibacterial activity against Proteus mirabilis ATCC 12453 assessed as diameter of zone inhibition measured after 18 hrs by CLSI disc diffusion method; assay type: functional; in short: as §1
[8] = tested on: Bordetella bronchiseptica; experiment: Antibacterial activity against Bordetella bronchiseptica ATCC 4617 assessed as diameter of zone inhibition measured after 18 hrs by CLSI disc diffusion method; assay type: functional; in short: as §1
[9] = tested on: Enterococcus faecalis; experiment: Antibacterial activity against Enterococcus faecalis ATCC 29212 measured after 18 hrs by CLSI broth dilution method; assay type: functional; conditions: ATCC 29212, 18 h
In short: (§4)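 Broth MIC in Mueller-Hinton II broth following CLSI, compounds dissolved in DMSO. Strains subcultured twice on tryptic soy agar before testing. Growth read after 35 °C, 18 h.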

[10] = tested on: Stenotrophomonas maltophilia; experiment: Antibacterial activity against Stenotrophomonas maltophilia ATCC 13637 assessed as diameter of zone inhibition measured after 18 hrs by CLSI disc diffusion method; assay type: functional; in short: as §1
[11] = tested on: Staphylococcus aureus; experiment: Antibacterial activity against Staphylococcus aureus ATCC 6538P measured after 18 hrs by CLSI broth dilution method; assay type: functional; in short: as §4
[12] = tested on: Candida parapsilosis; experiment: Antifungal activity against Candida parapsilosis ATCC 22019 assessed as diameter of zone inhibition incubated for 24 hrs by CLSI disc diffusion method; assay type: functional; in short: as §2
[13] = tested on: Staphylococcus aureus; experiment: Antibacterial activity against Staphylococcus aureus ATCC 6538P assessed as diameter of zone inhibition measured after 18 hrs by CLSI disc diffusion method; assay type: functional; in short: as §1
[14] = tested on: Serratia marcescens; conditions: ATCC 13880
[15] = tested on: Saccharomyces cerevisiae; experiment: Antifungal activity against Saccharomyces cerevisiae ATCC 9763 assessed as decrease in fungal cell growth at 0.78 to 12.5 mg/L incubated for 24 hrs by CLSI broth dilution method; assay type: functional; conditions: ATCC 9763, 24 h
In short: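 Yeast strain subcultured on Sabouraud dextrose agar for 24–48 h at 30 °C before testing. Compounds dissolved in DMSO.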

[16] = tested on: Acinetobacter baumannii; experiment: Antibacterial activity against Acinetobacter baumannii ATCC 19606 measured after 18 hrs by CLSI broth dilution method; assay type: functional; conditions: ATCC 19606, 18 h; in short: as §4
[17] = tested on: Staphylococcus epidermidis; experiment: Antibacterial activity against Staphylococcus epidermidis ATCC 12228 measured after 18 hrs by CLSI broth dilution method; assay type: functional; conditions: ATCC 12228, 18 h; in short: as §4
[18] = tested on: Candida albicans; experiment: Antifungal activity against Candida albicans ATCC 90028 assessed as decrease in fungal cell growth at 0.78 to 12.5 mg/L incubated for 24 hrs by CLSI broth dilution method; assay type: functional; conditions: ATCC 90028, 24 h
In short: (§5)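 Yeast broth dilution in RPMI 1640 with 2% glucose, compounds in DMSO. Yeasts pre-grown on Sabouraud dextrose agar. Growth read after 35 °C, 24 h.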

[19] = tested on: Candida tropicalis; experiment: Antifungal activity against Candida tropicalis IBA 171 assessed as decrease in fungal cell growth at 0.78 to 12.5 mg/L incubated for 24 hrs by CLSI broth dilution method; assay type: functional; conditions: IBA 171, 24 h; in short: as §5
[20] = tested on: Klebsiella pneumoniae; experiment: Antibacterial activity against Klebsiella pneumoniae ATCC 13883 measured after 18 hrs by CLSI broth dilution method; assay type: functional; conditions: ATCC 13883, 18 h; in short: as §4
[21] = tested on: Pichia kudriavzevii; experiment: Antifungal activity against Candida krusei ATCC 6258 assessed as decrease in fungal cell growth at 0.78 to 12.5 mg/L incubated for 24 hrs by CLSI broth dilution method; assay type: functional; conditions: ATCC 6258, 24 h; in short: as §5
[22] = tested on: Candida parapsilosis; experiment: Antifungal activity against Candida parapsilosis ATCC 22019 assessed as decrease in fungal cell growth at 0.78 to 12.5 mg/L incubated for 24 hrs by CLSI broth dilution method; assay type: functional; conditions: Lodderomyces parapsilosis, ATCC 22019, 24 h; in short: as §5
[23] = tested on: Staphylococcus epidermidis; experiment: Antibacterial activity against Staphylococcus epidermidis ATCC 12228 assessed as diameter of zone inhibition measured after 18 hrs by CLSI disc diffusion method; assay type: functional; in short: as §1
[24] = tested on: Pseudomonas aeruginosa; experiment: Antibacterial activity against Pseudomonas aeruginosa ATCC 27853 assessed as diameter of zone inhibition measured after 18 hrs by CLSI disc diffusion method; assay type: functional, organism-based; in short: as §1
[25] = tested on: Candida tropicalis; experiment: Antifungal activity against Candida tropicalis IBA 171 assessed as diameter of zone inhibition incubated for 24 hrs by CLSI disc diffusion method; assay type: functional; in short: as §2
[26] = tested on: Enterobacter cloacae; experiment: Antibacterial activity against Enterobacter cloacae DSM 6234 measured after 18 hrs by CLSI broth dilution method; assay type: functional; conditions: DSM 6234, 18 h; in short: as §4
[27] = tested on: Klebsiella pneumoniae; conditions: ATCC 13883
[28] = tested on: Bordetella bronchiseptica; experiment: Antibacterial activity against Bordetella bronchiseptica ATCC 4617 measured after 18 hrs by CLSI broth dilution method; assay type: functional; conditions: ATCC 4617, 18 h; in short: as §4
[29] = tested on: Escherichia coli; experiment: Antibacterial activity against Escherichia coli ATCC 25922 measured after 18 hrs by CLSI broth dilution method; assay type: functional; conditions: ATCC 25922, 18 h; in short: as §4
[30] = tested on: Enterococcus faecalis; experiment: Antibacterial activity against Enterococcus faecalis ATCC 29212 assessed as diameter of zone inhibition measured after 18 hrs by CLSI disc diffusion method; assay type: functional; in short: as §1
[31] = tested on: Saccharomyces cerevisiae; experiment: Antifungal activity against Saccharomyces cerevisiae ATCC 9763 diameter of zone inhibition incubated for 24 hrs by CLSI disc diffusion method; assay type: functional
In short: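 Disc-diffusion run on Mueller-Hinton II agar with 2% glucose and 0.5 mg/L methylene blue, using compounds in DMSO. Yeast was precultured on Sabouraud dextrose agar (24–48 h, 30 °C). Zones read after 24 h at 35 °C.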

[32] = tested on: Burkholderia cepacia; experiment: Antibacterial activity against Burkholderia cepacia ATCC 25416 assessed as diameter of zone inhibition measured after 18 hrs by CLSI disc diffusion method; assay type: functional; in short: as §1
[33] = tested on: Proteus mirabilis; experiment: Antibacterial activity against Proteus mirabilis ATCC 12453 measured after 18 hrs by CLSI broth dilution method; assay type: functional; conditions: ATCC 12453, 18 h; in short: as §4

| Compound | diameter of the inhibition zone (DIZ) [1] | diameter of the inhibition zone (DIZ) [2] [mm] | pKa [3] | fold change (FC) [4] | fold change (FC) [5] | diameter of the inhibition zone (DIZ) [6] [mm] | diameter of the inhibition zone (DIZ) [7] | diameter of the inhibition zone (DIZ) [8] | MIC [9] [µg/mL] | diameter of the inhibition zone (DIZ) [10] [mm] | MIC [11] [µg/mL] | diameter of the inhibition zone (DIZ) [12] [mm] | diameter of the inhibition zone (DIZ) [13] [mm] | DIZ [14] | MIC [15] [µg/mL] | MIC [16] [µg/mL] | MIC [17] [µg/mL] | MIC [18] [µg/mL] | MIC [19] [µg/mL] | MIC [20] [µg/mL] | also measured |
| --- | --- | --- | --- | --- | --- | --- | --- | --- | --- | --- | --- | --- | --- | --- | --- | --- | --- | --- | --- | --- | --- |
| C[Si]1(C)OB(O)c2cccc(F)c21 | inactive | 24 | 7.2 | 4 | 4 | 18 | 16 mm | inactive | 200 (≈ 1020 µM) | 11 | 50 (≈ 255 µM) | 20 | 25 | inactive | 6.25 (≈ 31.9 µM) | 200 (≈ 1020 µM) | 25 (≈ 128 µM) | 50 (≈ 255 µM) | 50 (≈ 255 µM) | > 400 | MIC [21]: 50 µg/mL (≈ 255 µM); MIC [22]: 100 µg/mL (≈ 510 µM); diameter of the inhibition zone (DIZ) [23]: 39 mm; diameter of the inhibition zone (DIZ) [24]: inactive; diameter of the inhibition zone (DIZ) [25]: 14 mm; MIC [26]: > 400 µg/mL; DIZ [27]: inactive; MIC [28]: 200 µg/mL (≈ 1020 µM); MIC [29]: 400 µg/mL (≈ 2040 µM); diameter of the inhibition zone (DIZ) [30]: 13 mm; diameter of the inhibition zone (DIZ) [31]: 45 mm; diameter of the inhibition zone (DIZ) [32]: inactive; MIC [33]: 200 µg/mL (≈ 1020 µM) |
| C[Si]1(C)OB(O)c2ccc(C(F)(F)F)cc21 | inactive | 14 | 6.6 | 2 | 16 | 13 | inactive | inactive | 50 (≈ 203 µM) | 14 | 50 (≈ 203 µM) | 12 | 20 | inactive | 200 (≈ 813 µM) | 400 (≈ 1630 µM) | 25 (≈ 102 µM) | 50 (≈ 203 µM) | 25 (≈ 102 µM) | > 400 | MIC [21]: 200 µg/mL (≈ 813 µM); MIC [22]: 100 µg/mL (≈ 406 µM); diameter of the inhibition zone (DIZ) [23]: 20 mm; diameter of the inhibition zone (DIZ) [24]: inactive; diameter of the inhibition zone (DIZ) [25]: 13 mm; MIC [26]: > 400 µg/mL; DIZ [27]: inactive; MIC [28]: 400 µg/mL (≈ 1630 µM); MIC [29]: > 400 µg/mL; diameter of the inhibition zone (DIZ) [30]: 12 mm; diameter of the inhibition zone (DIZ) [31]: 15 mm; diameter of the inhibition zone (DIZ) [32]: inactive; MIC [33]: > 400 µg/mL |
